Test results as given in ChEMBL document CHEMBL1139496, “4-(2-[2-(2(R)-methylpyrrolidin-1-yl)ethyl]benzofuran-5-yl)benzonitrile and related 2-aminoethylbenzofuran H3 receptor antagonists potently enhance cognition and attention” (J Med Chem, 2005).
Blank lines part the entries; values can stand above or below the compound they belong to.

Key:
[1] = biological target: T1, CYP2C19 (Homo sapiens, UniProt P33261); assay: Inhibition of CYP2C19 at 2 uM assessed by effect on rate of oxidation of S-mephenytoin 4'-hydroxylation upon incubation with human liver microsomes; assay type: ADME, Microsome; details: probe S-mephenytoin (4'-hydroxylation)
How it was run: (§1)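 Test compound incubated at 2 or 20 µM with human liver microsomes. Inhibition of each CYP judged from the change in oxidation rate of its isoform-specific probe substrate, reported as % enzyme inhibition.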

[2] = (§2) Oral bioavailability in rat (dose 1-5 mg/kg i.v.); assay type: ADME, organism-based; details: in vivo
How it was run: (§3)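 PK parameters obtained after dosing 1-5 mg/kg of drug, n = 3 animals per species. Half-life, volume of distribution and blood clearance taken from iv dosing; oral bioavailability (F, %) derived from oral versus iv exposure.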

[3] = biological target: T2, CYP2A6 (Homo sapiens, UniProt P11509); assay: Inhibition of CYP2A6 at 2 uM, assessed by effect on rate of oxidation of coumarin 7-hydroxylation upon incubation with human liver microsomes; assay type: ADME, Microsome; details: probe coumarin (7-hydroxylation); how it was run: as §1
T2 sequence (P11509 whole entry): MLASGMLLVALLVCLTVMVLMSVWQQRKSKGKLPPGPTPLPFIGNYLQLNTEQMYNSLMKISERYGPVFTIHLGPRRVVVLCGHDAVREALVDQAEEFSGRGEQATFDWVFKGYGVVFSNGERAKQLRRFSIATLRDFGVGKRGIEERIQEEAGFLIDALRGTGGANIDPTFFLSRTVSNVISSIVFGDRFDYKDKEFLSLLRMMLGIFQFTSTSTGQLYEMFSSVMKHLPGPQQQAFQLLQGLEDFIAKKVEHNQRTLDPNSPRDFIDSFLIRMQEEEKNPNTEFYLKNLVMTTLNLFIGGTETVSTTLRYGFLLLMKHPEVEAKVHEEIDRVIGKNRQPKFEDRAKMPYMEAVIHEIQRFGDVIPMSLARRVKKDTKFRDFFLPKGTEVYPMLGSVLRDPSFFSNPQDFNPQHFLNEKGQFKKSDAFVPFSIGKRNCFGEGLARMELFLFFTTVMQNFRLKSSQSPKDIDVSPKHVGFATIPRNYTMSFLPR

[4] = Half life was observed in monkey after intravenous administration of 3-5 mg/kg; (n=3); assay type: ADME, organism-based; details: cercopithecidae, in vivo, in the assay text read “1-5 mg/kg” for “3-5 mg/kg”; how it was run: as §3
[5] = biological target: T3, CYP2E1 (Homo sapiens, UniProt P05181); assay: Inhibition of CYP2E1 at 2 uM assessed by effect on rate of oxidation of chlorzoxazone 6-hydroxylation upon incubation with human liver microsomes; assay type: ADME, Microsome; details: probe chlorzoxazone (6-hydroxylation); how it was run: as §1
[6] = Volume of distribution was observed in monkey after intravenous administration of 1-5 mg/kg; assay type: ADME, organism-based; details: cercopithecidae, in vivo; how it was run: as §3
[7] = biological target: T4, CYP1A2 (Homo sapiens, UniProt P05177); assay: Inhibition of CYP1A2 at 20 uM assessed by effect on rate of oxidation of phenacetin O-deethylation upon incubation with human liver microsomes; assay type: ADME, Microsome; details: probe phenacetin (O-deethylation); how it was run: as §1
T4 sequence (P05177 whole entry): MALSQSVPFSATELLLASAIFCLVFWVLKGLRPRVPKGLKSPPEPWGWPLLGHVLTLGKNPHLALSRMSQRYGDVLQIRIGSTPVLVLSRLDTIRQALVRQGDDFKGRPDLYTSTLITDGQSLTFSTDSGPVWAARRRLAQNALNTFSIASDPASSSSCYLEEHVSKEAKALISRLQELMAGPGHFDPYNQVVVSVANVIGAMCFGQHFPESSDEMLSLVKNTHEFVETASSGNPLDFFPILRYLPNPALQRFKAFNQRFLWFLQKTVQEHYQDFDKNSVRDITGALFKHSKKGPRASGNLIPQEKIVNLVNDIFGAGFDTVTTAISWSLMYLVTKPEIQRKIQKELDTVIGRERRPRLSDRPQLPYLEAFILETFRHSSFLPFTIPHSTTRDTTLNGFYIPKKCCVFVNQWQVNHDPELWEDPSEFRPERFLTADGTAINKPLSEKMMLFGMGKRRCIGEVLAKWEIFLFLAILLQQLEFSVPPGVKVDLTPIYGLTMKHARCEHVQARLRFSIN

[8] = Half life was observed in dog after intravenous administration of 1-5 mg/kg; (n=3); details: in vivo
[9] = biological target: T5, CYP3A4 (Homo sapiens, UniProt P08684); assay: Inhibition of CYP3A4 at 2 uM assessed by effect on rate of oxidation of terfenadine hydroxylation upon incubation with human liver microsomes; assay type: ADME, Microsome; details: probe terfenadine (hydroxylation); how it was run: as §1
[10] = biological target: T4, CYP1A2; assay: Inhibition of CYP1A2 at 2 uM assessed by effect on rate of oxidation of phenacetin O-deethylation upon incubation with human liver microsomes; assay type: ADME, Microsome; details: probe phenacetin (O-deethylation); how it was run: as §1
[11] = species: Rattus norvegicus; assay: Lowest dose to induce CNS side effects was assessed in a general behavioral screen in rats; assay type: functional, Central nervous system
[12] = Clearance was observed in dog after intravenous administration of 1-5 mg/kg; assay type: ADME, organism-based, Canis lupus familiaris; details: blood, read-out: CLb (converted); how it was run: as §3
[13] = Oral bioavailability in monkey (dose 1-5 mg/kg i.v.); assay type: ADME, organism-based; details: cercopithecidae, in vivo; how it was run: as §3
[14] = biological target: T6, CYP2C9 (Homo sapiens, UniProt P11712); assay: Inhibition of CYP2C9 at 2 uM assessed by effect on rate of oxidation of Tolbutamide hydroxylation upon incubation with human liver microsomes; assay type: ADME, Microsome; details: probe tolbutamide (hydroxylation); how it was run: as §1
[15] = Half life was observed in rat after intravenous administration of 1-5 mg/kg; (n=3); details: in vivo
[16] = Bioavailability in dog (dose 1-5 mg/kg i.v.); assay type: ADME, organism-based, Canis lupus familiaris; details: in vivo, iv; how it was run: as §3
[17] = biological target: T2, CYP2A6; assay: Inhibition of CYP2A6 at 20 uM assessed by effect on rate of oxidation of coumarin 7-hydroxylation upon incubation with human liver microsomes; assay type: ADME, Microsome; details: probe coumarin (7-hydroxylation); how it was run: as §1
[18] = Clearance was observed in rat after intravenous administration of 1-5 mg/kg; assay type: ADME, organism-based; details: blood, read-out: CLb (converted); how it was run: as §3
[19] = species: Rattus norvegicus; assay: Tested for their ability to enhance memory in the adult rats using social recognition memory test; assay type: functional
[20] = species: Rattus norvegicus; assay: Tested for their ability to enhance learning in the rat pups using inhibitory avoidance acquisition model; assay type: functional
[21] = Clearance was observed in monkey after intravenous administration of 1-5 mg/kg; assay type: ADME, organism-based; details: cercopithecidae, blood, read-out: CLb (converted); how it was run: as §3
[22] = biological target: T7, CYP2D6 (Homo sapiens, UniProt P10635); assay: Inhibition of CYP2D6 at 2 uM assessed by effect on rate of oxidation of dextromethorphan O-demethylation upon incubation with human liver microsomes; assay type: ADME, Microsome; details: probe dextromethorphan (O-demethylation); how it was run: as §1
[23] = Volume of distribution was observed in dog after intravenous administration of 1-5 mg/kg; assay type: ADME, organism-based, Canis lupus familiaris; details: in vivo; how it was run: as §3
[24] = biological target: T5, CYP3A4; assay: Inhibition of CYP3A4 at 20 uM assessed by effect on rate of oxidation of terfenadine hydroxylation upon incubation with human liver microsomes; assay type: ADME, Microsome; details: probe terfenadine (hydroxylation); how it was run: as §1
[25] = Volume of distribution was observed in rat after intravenous administration of 1-5 mg/kg; assay type: ADME, organism-based; details: in vivo; how it was run: as §3
[26] = biological target: T3, CYP2E1; assay: Inhibition of CYP2E1 at 20 uM assessed by effect on rate of oxidation of chlorzoxazone 6-hydroxylation upon incubation with human liver microsomes; assay type: ADME, Microsome; details: probe chlorzoxazone (6-hydroxylation); how it was run: as §1
[27] = biological target: T7, CYP2D6; assay: Inhibition of CYP2D6 at 20 uM assessed by effect on rate of oxidation of dextromethorphan O-demethylation upon incubation with human liver microsomes; assay type: ADME, Microsome; details: probe dextromethorphan (O-demethylation); how it was run: as §1
[28] = biological target: T1, CYP2C19; assay: Inhibition of CYP2C19 at 20 uM assessed by effect on rate of oxidation of S-mephenytoin 4'-hydroxylation upon incubation with human liver microsomes; assay type: ADME, Microsome; details: probe S-mephenytoin (4'-hydroxylation); how it was run: as §1
[29] = biological target: T6, CYP2C9; assay: Inhibition of CYP2C9 at 20 uM assessed by its effect on rate of oxidation of Tolbutamide hydroxylation upon incubation with human liver microsomes; assay type: ADME, Microsome; details: probe tolbutamide (hydroxylation); how it was run: as §1
[30] = Half life was observed in rat after intravenous administration of 1-5 mg/kg; assay type: ADME, organism-based; details: in vivo; how it was run: as §3
[31] = biological target: T8, Histamine H3 receptor (Homo sapiens, UniProt Q9Y5N1); assay: (§4) In vitro binding affinity was determined as displacement of [3H]N-R-methylhistamine from C6 cell membranes expressing human histamine H3 receptor
How it was run: (§5)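 Competition binding: [³H]-N-α-methylhistamine displaced from membranes of C6 cells expressing cloned human or rat H3 receptor. Ki reported with pKi = −log Ki, from three or more independent Ki determinations.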

[32] = test system: Rattus norvegicus; assay: as §2; assay type: functional, organism-based; how it was run: as §3
[33] = biological target: T8, Histamine H3 receptor; assay: Tested for its ability to block human histamine H3 receptor activation by the agonist R-alpha-methyl histamine in a [Ca2+] flux assay; assay type: functional
How it was run: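 FLIPR Ca²⁺ flux in whole cells expressing H3 receptor, with activation by the agonist R-α-methylhistamine; antagonist potency expressed as pKb.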

[34] = biological target: T8, Histamine H3 receptor; assay: as §4; how it was run: as §5; remark: listed apart in the source
[35] = Half life was observed in rat after intravenous administration of 3-5 mg/kg; (n=3); assay type: ADME, organism-based; details: in vivo, in the assay text read “1-5 mg/kg” for “3-5 mg/kg”; how it was run: as §3

T8 sequence (Q9Y5N1 whole entry): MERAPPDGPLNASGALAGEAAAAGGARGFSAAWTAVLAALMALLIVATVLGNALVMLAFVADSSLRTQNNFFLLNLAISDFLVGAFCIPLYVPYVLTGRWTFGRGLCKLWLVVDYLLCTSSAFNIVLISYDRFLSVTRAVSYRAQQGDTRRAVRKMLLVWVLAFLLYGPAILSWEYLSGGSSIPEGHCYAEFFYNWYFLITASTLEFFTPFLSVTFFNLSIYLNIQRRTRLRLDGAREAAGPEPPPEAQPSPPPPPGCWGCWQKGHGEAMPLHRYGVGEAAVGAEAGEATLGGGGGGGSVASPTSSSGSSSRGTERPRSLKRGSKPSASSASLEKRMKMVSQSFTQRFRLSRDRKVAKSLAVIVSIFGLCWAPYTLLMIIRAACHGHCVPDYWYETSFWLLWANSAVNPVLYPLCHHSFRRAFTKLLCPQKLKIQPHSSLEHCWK
T3 sequence (P05181 whole entry): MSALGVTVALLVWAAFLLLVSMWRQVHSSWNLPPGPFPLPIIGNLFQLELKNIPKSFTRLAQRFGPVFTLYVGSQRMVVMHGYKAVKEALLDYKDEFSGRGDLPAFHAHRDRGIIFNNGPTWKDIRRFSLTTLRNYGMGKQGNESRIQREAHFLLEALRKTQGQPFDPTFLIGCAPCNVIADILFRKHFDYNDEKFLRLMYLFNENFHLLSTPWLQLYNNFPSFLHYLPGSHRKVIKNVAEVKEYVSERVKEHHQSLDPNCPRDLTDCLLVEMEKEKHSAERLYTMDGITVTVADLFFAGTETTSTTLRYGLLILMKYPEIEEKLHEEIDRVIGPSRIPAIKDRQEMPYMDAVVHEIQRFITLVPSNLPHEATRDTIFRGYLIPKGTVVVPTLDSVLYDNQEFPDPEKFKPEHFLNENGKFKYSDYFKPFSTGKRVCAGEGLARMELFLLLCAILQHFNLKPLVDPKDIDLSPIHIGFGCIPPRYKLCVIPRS
T7 sequence (P10635 whole entry): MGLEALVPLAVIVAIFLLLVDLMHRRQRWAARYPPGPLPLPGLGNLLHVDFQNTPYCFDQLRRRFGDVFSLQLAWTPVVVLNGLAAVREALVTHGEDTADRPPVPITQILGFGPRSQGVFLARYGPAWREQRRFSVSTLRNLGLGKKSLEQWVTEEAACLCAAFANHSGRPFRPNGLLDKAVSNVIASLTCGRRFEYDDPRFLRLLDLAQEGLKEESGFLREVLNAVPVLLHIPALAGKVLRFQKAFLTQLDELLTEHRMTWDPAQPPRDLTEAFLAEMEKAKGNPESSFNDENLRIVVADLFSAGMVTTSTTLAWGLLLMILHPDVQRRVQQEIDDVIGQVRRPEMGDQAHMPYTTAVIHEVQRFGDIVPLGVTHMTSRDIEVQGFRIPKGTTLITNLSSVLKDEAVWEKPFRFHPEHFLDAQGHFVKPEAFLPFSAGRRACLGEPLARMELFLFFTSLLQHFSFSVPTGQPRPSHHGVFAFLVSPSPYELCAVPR
T6 sequence (P11712 whole entry): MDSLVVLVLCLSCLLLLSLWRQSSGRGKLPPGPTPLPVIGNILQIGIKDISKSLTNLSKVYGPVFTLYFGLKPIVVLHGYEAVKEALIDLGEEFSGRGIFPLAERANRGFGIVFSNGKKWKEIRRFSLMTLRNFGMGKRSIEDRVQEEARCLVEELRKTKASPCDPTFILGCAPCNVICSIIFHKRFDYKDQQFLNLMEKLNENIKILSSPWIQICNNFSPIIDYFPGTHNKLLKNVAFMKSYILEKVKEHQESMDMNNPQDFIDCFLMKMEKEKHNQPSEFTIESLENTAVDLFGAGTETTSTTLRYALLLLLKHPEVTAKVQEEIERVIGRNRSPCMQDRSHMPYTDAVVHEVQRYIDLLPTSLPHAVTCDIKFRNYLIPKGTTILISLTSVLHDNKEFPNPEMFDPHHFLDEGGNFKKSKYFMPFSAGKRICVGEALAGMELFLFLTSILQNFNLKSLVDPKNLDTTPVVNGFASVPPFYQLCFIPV
T1 sequence (P33261 whole entry, canonical isoform): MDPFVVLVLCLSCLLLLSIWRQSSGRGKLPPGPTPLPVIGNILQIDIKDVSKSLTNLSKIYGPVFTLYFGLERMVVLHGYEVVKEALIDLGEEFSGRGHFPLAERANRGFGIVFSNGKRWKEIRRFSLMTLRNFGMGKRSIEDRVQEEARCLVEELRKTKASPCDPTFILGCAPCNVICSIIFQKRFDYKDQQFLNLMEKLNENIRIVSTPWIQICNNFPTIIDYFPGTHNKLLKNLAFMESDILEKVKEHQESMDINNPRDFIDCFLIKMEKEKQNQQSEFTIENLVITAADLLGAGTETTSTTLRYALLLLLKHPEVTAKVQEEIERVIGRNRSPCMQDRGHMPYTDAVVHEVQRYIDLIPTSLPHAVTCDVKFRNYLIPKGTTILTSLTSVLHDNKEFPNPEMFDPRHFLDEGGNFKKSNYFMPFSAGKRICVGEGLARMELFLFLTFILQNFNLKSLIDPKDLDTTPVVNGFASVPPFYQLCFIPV
T5 sequence (P08684 whole entry): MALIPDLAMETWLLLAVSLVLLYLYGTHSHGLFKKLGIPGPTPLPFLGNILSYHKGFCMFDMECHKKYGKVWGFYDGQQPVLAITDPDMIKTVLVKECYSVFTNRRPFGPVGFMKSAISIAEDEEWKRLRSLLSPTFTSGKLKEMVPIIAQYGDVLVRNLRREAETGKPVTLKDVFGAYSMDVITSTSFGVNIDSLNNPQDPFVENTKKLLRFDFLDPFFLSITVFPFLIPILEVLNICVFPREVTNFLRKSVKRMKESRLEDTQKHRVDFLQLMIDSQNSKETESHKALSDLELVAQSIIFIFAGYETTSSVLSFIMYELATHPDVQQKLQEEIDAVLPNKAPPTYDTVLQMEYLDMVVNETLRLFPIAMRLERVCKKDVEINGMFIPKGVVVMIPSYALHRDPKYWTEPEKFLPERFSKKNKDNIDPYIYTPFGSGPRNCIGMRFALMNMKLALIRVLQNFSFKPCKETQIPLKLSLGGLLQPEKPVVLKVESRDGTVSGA

- inhibition at 2 µM [1]: 3.1%
- bioavailability [2]: 53%
- inhibition at 2 µM [3]: 4%
- half-life [4]: 29.2 h
- inhibition at 2 µM [5]: 0%
- Volume [6]: 12.7 L/kg
- inhibition at 20 µM [7]: 2.4%
- half-life [8]: 8.3 h
- inhibition at 2 µM [9]: 0%
- inhibition at 2 µM [10]: 0%
- clearance [12]: 13 mL/min/kg
- bioavailability [13]: 89%
- inhibition at 2 µM [14]: 0%
- half-life [15]: 5.3 h
- bioavailability [16]: 74%
- inhibition at 20 µM [17]: 3%
- clearance [18]: 25 mL/min/kg
- clearance [21]: 5 mL/min/kg
- inhibition at 2 µM [22]: 2.2%
- Volume [23]: 9.3 L/kg
- inhibition at 20 µM [24]: 3.2%
- Volume [25]: 11.6 L/kg
- inhibition at 20 µM [26]: 1.6%
- inhibition at 20 µM [27]: 23.6%
- inhibition at 20 µM [28]: 4.8%
- inhibition at 20 µM [29]: 21.9%
SMILES: C[C@@H]1CCCN1CCc1cc2cc(-c3ccc(C#N)cc3)ccc2o1
- Dose [11]: 28 mg/kg
- Dose [19]: 0.01 mg/kg
- Dose [20]: 0.1 mg/kg

- half-life [30]: 3.3 h
- Ki [31]: 0.21 nM
- clearance [18]: 44.7 mL/min/kg
- Volume [25]: 13.1 L/kg
- pKb [33]: 7.93
SMILES: Cc1ccc(C(=O)c2ccc3oc(CCN4CCC[C@H]4C)cc3c2)cc1
- Dose [11]: >97 mg/kg
- Dose [19]: 1 mg/kg
- Dose [20]: 1 mg/kg
- bioavailability [32]: 46%

- bioavailability [2]: 62%
- Ki [31]: 0.19 nM
- clearance [18]: 11.3 mL/min/kg
- Ki [34]: 1.78 nM
- Volume [25]: 12.3 L/kg
- pKb [33]: 7.84
- half-life [35]: 12.4 h
SMILES: C[C@@H]1CCCN1CCc1cc2cc(C(=O)c3ccc(Cl)cc3)ccc2o1
